ChEMBL document CHEMBL1129428 (J Med Chem, 1996)

Key:
[1] = Compound was tested for […] after intraperitoneal injection into mice by using neurotoxicity screen test after 2 hr; assay type: organism-based; conditions: mouse, in vivo, ip
Procedure, shortened: (§1)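 Quantitative intraperitoneal mouse testing in the MES, scPTZ or rotorod neurotoxicity screens at the peak time given for each compound (0.25–2 h). ED50 or TD50 reported in mg/kg with 95% CI and slope (SE).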

Mus musculus [2] = experiment: Compound was tested for anticonvulsant activity after intraperitoneal injection into mice by using MES screen test after 0.5 hr; assay type: functional; conditions: ip
Procedure, shortened: (§2)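 Mice injected intraperitoneally at 30, 100 and 300 mg/kg and examined 0.5 and 4 h afterwards. Each entry is the minimum dose giving activity (MES protection, scPTZ protection, or rotorod failure for neurotoxicity) in half or more of the mice. Activity is called absent if nothing occurs at 300 mg/kg.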

Mus musculus [3] = experiment: Anticonvulsant activity after intraperitoneal injection into mice by using scPTZ screen after 0.5 hr; assay type: functional
Rattus norvegicus [4] = experiment: Compound was tested for anticonvulsant activity after Oral Administration into Rats by using MES screen test after 0.25h,dose 50 mg/kg; No activity was demonstarted; assay type: functional, organism-based; design: dose 50 mg/kg
Procedure, shortened: (§3)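 Rats received the compound orally. […] Rats were tested in the MES screen at 0.25, 0.5, 1, 2 and 4 h. Each value is the number of rats protected out of 4. The test followed NINDS procedures.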

Mus musculus [5] = experiment: Anticonvulsant activity after intraperitoneal injection into mice measured in a maximal electroshock scree (MES) screen; assay type: functional
Rattus norvegicus [6] = experiment: Compound was tested for anticonvulsant activity after Oral Administration into Rats by using MES screen test after 4h,dose 50 mg/kg; number of rats out of four which were protected; assay type: functional; procedure, shortened: as §3
Rattus norvegicus [7] = experiment: Compound was tested for anticonvulsant activity after Oral Administration into Rats by using MES screen test after 2h,dose 50 mg/kg; number of rats out of four which were protected; assay type: functional; procedure, shortened: as §3
Rattus norvegicus [8] = experiment: Compound was tested for anticonvulsant activity after Oral Administration into Rats by using MES screen test after 0.5h,dose 50 mg/kg; number of rats out of four which were protected; assay type: functional; procedure, shortened: as §3
Mus musculus [9] = experiment: Compound was tested for toxicity after intraperitoneal injection into mice using toxicity screen test; conditions: in vivo, ip
Rattus norvegicus [10] = experiment: Compound was tested for anticonvulsant activity after Oral Administration into Rats by using MES screen test after 1h,dose 50 mg/kg; number of rats out of four which were protected; number of rats out of four which were protected; assay type: functional; procedure, shortened: as §3
Mus musculus [11] = experiment: Anticonvulsant activity after intraperitoneal injection into mice by using scPTZ screen test after 4 hr; assay type: functional
Mus musculus [12] = experiment: Anticonvulsant activity after intraperitoneal injection into mice by using MES screen test after 0.5 hr; assay type: functional
Mus musculus [13] = experiment: Compound was tested for toxicity after intraperitoneal injection into mice by using toxicity screen test after 4 hr; assay type: organism-based; conditions: in vivo, ip; procedure, shortened: as §2
Mus musculus [14] = experiment: Compound was tested for anticonvulsant activity after intraperitoneal injection into mice by using scPTZ screen test after 0.5 hr; assay type: functional; conditions: ip; procedure, shortened: as §2
[15] = Compound was tested for toxicity after intraperitoneal injection into mice by using neurotoxicity screen test after 2 hr; assay type: organism-based; conditions: mouse, in vivo, ip; procedure, shortened: as §1
[16] = Partition coefficient (logP); assay type: physicochemical; conditions: octanol/water
Procedure, shortened: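 Partition between 1-octanol and buffer at pH 7.4, with solutions prepared in 1-octanol before buffer is added. Quantified by UV, using λmax and ε values measured in 1-octanol.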

Mus musculus [17] = experiment: Compound was tested for anticonvulsant activity after intraperitoneal injection into mice by using scPTZ screen test after 0.25 hr; assay type: functional; conditions: ip; procedure, shortened: as §1
Rattus norvegicus [18] = experiment: Anticonvulsant activity after oral administration into rats; assay type: functional; design: concentration or dose not given beside the values
Mus musculus [19] = experiment: Toxicity after intraperitoneal injection into mice by using toxicity screen test after 0.5 hr; assay type: organism-based; conditions: in vivo, ip; procedure, shortened: as §2
Rattus norvegicus [20] = experiment: Compound was tested for anticonvulsant activity after Oral Administration into Rats by using MES screen test after 4h,dose 12.5 mg/kg; number of rats out of four which were protected; assay type: functional; procedure, shortened: as §3
Rattus norvegicus [21] = experiment: Compound was tested for anticonvulsant activity after Oral Administration into Rats by using MES screen test after 0.25h,dose 12.5 mg/kg; No activity was demonstarted; assay type: functional, organism-based; design: dose 12.5 mg/kg; procedure, shortened: as §3
Rattus norvegicus [22] = experiment: Compound was tested for anticonvulsant activity after Oral Administration into rat by using MES screen test after 2 hr; assay type: functional
Procedure, shortened: (§4)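 Rats dosed orally, typically at 50 mg/kg first, then mostly 12.5 mg/kg (some compounds at 30 mg/kg), and tested by maximal electroshock. Four rats per compound, scored at 0.25, 0.5, 1, 2 and 4 h as the number of rats protected out of 4.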

[23] = Protection index = TD50/ED50 (MES); assay type: ADME; conditions: read-out: TI
Mus musculus [24] = experiment: Compound was tested for anticonvulsant activity after intraperitoneal injection into mice by using MES screen test after 1 hr; assay type: functional; conditions: ip; procedure, shortened: as §1
[25] = Protection index = TD50/ED50 (MES); conditions: mouse, in vivo; read-out: PI
Rattus norvegicus [26] = experiment: Compound was tested for anticonvulsant activity after Oral Administration into Rats by using MES screen test after 1h,dose 12.5 mg/kg; number of rats out of four which were protected; assay type: functional; procedure, shortened: as §3
Rattus norvegicus [27] = experiment: Compound was tested for anticonvulsant activity after Oral Administration into Rats by using MES screen test after 2h,dose 12.5 mg/kg; number of rats out of four which were protected; assay type: functional; procedure, shortened: as §3
[28] = Compound was tested for toxicity after oral administration in rat by using neurotoxicity screen test after 2 hr; assay type: organism-based; conditions: in vivo
Procedure, shortened: (§5)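 Rat neurotoxicity after oral dosing, observed at 0.25, 0.5, 1, 2, 4, 6, 8 and 24 h (8 h omitted for one compound).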

Rattus norvegicus [29] = experiment: Compound was tested for anticonvulsant activity after Oral Administration into Rats by using MES screen test after 0.25h,dose 12.50 mg/kg; number of rats out of four which were protected; assay type: functional; conditions: dose 12.5 mg/kg; procedure, shortened: as §3
Rattus norvegicus [30] = experiment: Compound was tested for anticonvulsant activity after Oral Administration into rat by using MES screen test after 4 hr; assay type: functional; procedure, shortened: as §4
[31] = Compound was tested for toxicity after intraperitoneal injection into mice by using neurotoxicity screen test after 1 hr; assay type: organism-based; conditions: mouse, in vivo, ip; procedure, shortened: as §1
Rattus norvegicus [32] = experiment: Compound was tested for anticonvulsant activity after Oral Administration into Rats by using MES screen test after 0.5h,dose 12.50 mg/kg; number of rats out of four which were protected; assay type: functional; conditions: dose 12.5 mg/kg; procedure, shortened: as §3
Rattus norvegicus [33] = experiment: Compound was tested for anticonvulsant activity after Oral Administration into Rats by using MES screen test after 4h,dose 12.50 mg/kg; number of rats out of four which were protected; assay type: functional; conditions: dose 12.5 mg/kg; procedure, shortened: as §3
Mus musculus [34] = experiment: Anticonvulsant activity after intraperitoneal injection into mice by using toxicity screen test after 0.5 hr; assay type: organism-based; conditions: in vivo, ip
Rattus norvegicus [35] = experiment: Compound was tested for anticonvulsant activity after Oral Administration into Rats by using MES screen test after 1h,dose 12.50 mg/kg; number of rats out of four which were protected; assay type: functional; conditions: dose 12.5 mg/kg; procedure, shortened: as §3
Rattus norvegicus [36] = experiment: Compound was tested for anticonvulsant activity after Oral Administration into Rats by using MES screen test after 2h,dose 12.50 mg/kg; number of rats out of four which were protected; assay type: functional; conditions: dose 12.5 mg/kg; procedure, shortened: as §3
Mus musculus [37] = experiment: Compound was tested for anticonvulsant activity after intraperitoneal injection into mice by using scPTZ screen test after 2 hr; assay type: functional; conditions: ip; procedure, shortened: as §1
Mus musculus [38] = experiment: Compound was tested for anticonvulsant activity after intraperitoneal injection into mice by using MES screen test after 2 hr; assay type: functional; conditions: ip; procedure, shortened: as §1
Rattus norvegicus [39] = experiment: Compound was tested for anticonvulsant activity after Oral Administration into Rats by using MES screen test after 4h,dose 15 mg/kg; number of rats out of four which were protected; assay type: functional; procedure, shortened: as §3
Rattus norvegicus [40] = experiment: Compound was tested for anticonvulsant activity after Oral Administration into Rats by using MES screen test after 0.5h,dose 15 mg/kg; No activity was demonstarted; assay type: functional, organism-based; design: dose 15 mg/kg; procedure, shortened: as §3
Rattus norvegicus [41] = experiment: Compound was tested for anticonvulsant activity after Oral Administration into Rats by using MES screen test after 2h,dose 15 mg/kg; number of rats out of four which were protected; assay type: functional; procedure, shortened: as §3
Rattus norvegicus [42] = experiment: Compound was tested for anticonvulsant activity after Oral Administration into Rats by using MES screen test after 0.25h,dose 15 mg/kg; No activity was demonstarted; assay type: functional, organism-based; design: dose 15 mg/kg; procedure, shortened: as §3
Rattus norvegicus [43] = experiment: Compound was tested for anticonvulsant activity after Oral Administration into Rats by using MES screen test after 1h,dose 15 mg/kg; number of rats out of four which were protected; assay type: functional; procedure, shortened: as §3
Mus musculus [44] = experiment: Compound was tested for anticonvulsant activity after intraperitoneal injection into mice by using MES screen test at 1 hr; assay type: functional; conditions: ip; procedure, shortened: as §1
Mus musculus [45] = experiment: Compound was tested for anticonvulsant activity after intraperitoneal injection into mice by using scPTZ screen test after 1 hr; assay type: functional; conditions: ip; procedure, shortened: as §1
Rattus norvegicus [46] = experiment: Compound was tested for anticonvulsant activity after Oral Administration into Rats by using MES screen test after 0.5h,dose 12.5 mg/kg; No activity was demonstarted; assay type: functional, organism-based; design: dose 12.5 mg/kg; procedure, shortened: as §3
[47] = Compound was tested for toxicity after intraperitoneal injection into mice by using neurotoxicity screen test after 4 hr; assay type: organism-based; conditions: mouse, in vivo, ip; procedure, shortened: as §2
[48] = Compound was tested for toxicity after oral administration in rat by using neurotoxicity screen test after 0.25-24 hr; assay type: organism-based; conditions: in vivo; procedure, shortened: as §5

NC(=O)N/N=C\c1ccc(Oc2cccc(Cl)c2)cc1
TD50 at 2 h [1]: 64.5 mg/kg
ED50 (Mus musculus [2]): 27.7 mg/kg
Dose (Mus musculus [3]): 30 mg/kg
Activity (Rattus norvegicus [4]): No activity
Dose (Mus musculus [5]): 100 mg/kg
Activity (Rattus norvegicus [6]): 4
Activity (Rattus norvegicus [7]): 4
Activity (Rattus norvegicus [8]): 4
Dose (Mus musculus [9]): 300 mg/kg
Activity (Rattus norvegicus [10]): 4
Dose (Mus musculus [11]): 300 mg/kg
Dose (Mus musculus [12]): 30 mg/kg
Dose (Mus musculus [13]): 100 mg/kg
ED50 (Mus musculus [14]): 41.2 mg/kg

C/C(=N/NC(N)=O)c1ccc(Oc2ccc(F)cc2)cc1
TD50 at 2 h [15]: 60.7 mg/kg
Dose (Mus musculus [3]): 100 mg/kg
logP [16]: 2.03
ED50 (Mus musculus [17]): > 80 mg/kg
Activity (Rattus norvegicus [18]): 4
Dose (Mus musculus [19]): 300 mg/kg
Dose (Mus musculus [5]): 30 mg/kg
Activity (Rattus norvegicus [20]): 4
Activity (Rattus norvegicus [21]): No activity
ED50 (Rattus norvegicus [22]): 3.37 mg/kg
selectivity ratio [23]: 32.3
ED50 (Mus musculus [24]): 11.6 mg/kg
selectivity ratio [25]: 5.22
Activity (Rattus norvegicus [26]): 4
Activity (Rattus norvegicus [27]): 4
TD50 at 2 h [28]: 109 mg/kg
Dose (Mus musculus [12]): 30 mg/kg
Dose (Mus musculus [13]): 100 mg/kg

NC(=O)N/N=C/c1ccc(Oc2ccc(Cl)cc2F)cc1
Activity (Rattus norvegicus [29]): 2
ED50 (Rattus norvegicus [30]): 1.13 mg/kg
TD50 at 1 h [31]: 36.3 mg/kg
Activity (Rattus norvegicus [32]): 4
Activity (Rattus norvegicus [33]): 4
Dose (Mus musculus [5]): 30 mg/kg
Dose (Mus musculus [34]): 100 mg/kg
Activity (Rattus norvegicus [35]): 4
Activity (Rattus norvegicus [36]): 4
TD50 at 2 h [28]: > 90 mg/kg
Dose (Mus musculus [12]): 30 mg/kg
ED50 (Mus musculus [37]): > 45 mg/kg
Dose (Mus musculus [13]): 30 mg/kg
ED50 (Mus musculus [38]): 3.31 mg/kg

CCC(C)(C)c1ccc(Oc2ccc(/C=N/NC(N)=O)cc2)cc1
Activity (Rattus norvegicus [39]): 4
Activity (Rattus norvegicus [40]): No activity
Activity (Rattus norvegicus [41]): 3
Activity (Rattus norvegicus [42]): No activity
Dose (Mus musculus [12]): 300 mg/kg
Activity (Rattus norvegicus [43]): 2

Cc1ccc(Sc2ccc(/C=N/NC(N)=O)cc2)cc1
ED50 (Mus musculus [44]): 9.46 mg/kg
Dose (Mus musculus [3]): 100 mg/kg
ED50 (Mus musculus [45]): > 300 mg/kg
Dose (Mus musculus [19]): 300 mg/kg
Dose (Mus musculus [5]): 30 mg/kg
Activity (Rattus norvegicus [20]): 4
Activity (Rattus norvegicus [21]): No activity
ED50 (Rattus norvegicus [22]): 3.65 mg/kg
Activity (Rattus norvegicus [46]): No activity
TD50 at 4 h [47]: 197 mg/kg
Activity (Rattus norvegicus [26]): 4
Activity (Rattus norvegicus [27]): 4
Dose (Mus musculus [11]): 100 mg/kg
Dose (Mus musculus [12]): 30 mg/kg
Dose (Mus musculus [13]): 100 mg/kg
TD50 [48]: > 500 mg/kg
